Drawing on the RNAGym collection of RNA variant scans (doi:10.1126/science.aae0568), this text covers yeast fitness for 167 variants.

Fewer inactive variants are shown than the library holds.

Sequences and labels used below:
B1: tRNA (parent)
chain: GUUCCGUUGGCGUAAUGGUAACGCGUCUCCCUCCUAAGGAGAAGACUGCGGGUUCGAGUCCCGUACGGAACG

Variants of B1 are the subject of the series. In words: yeast fitness relative to wild type (ratio to wild type); higher = fitter; tRNA-Arg(CCU), competitive growth, 37 C, YPD. Put shortly: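 Amplicons of the tRNA-Arg(CCU) gene were sequenced, 100-nucleotide paired-end, from the start population and from each end population of a pooled yeast competition. The competition, in six parallel replicates, lasted 24 hours in YPD at 37°C. Fitness relative to wild type was calculated from changes in genotype frequencies. Genotypes had to have ≥ 100 starting reads, and estimates < 0.5 were set to 0.5.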
In the case of U2A A20G C27G, the yeast fitness is at most 0.5.

U2A C33G A36C: the yeast fitness was at most 0.5.

As for U2A C5G A42U, the yeast fitness was at most 0.5.

With U2A C5G A42G, the yeast fitness turned out to be 0.541.

For U2A C33G A42C, the yeast fitness amounted to 0.509.

U2A C4U U28A C30U A57G: the yeast fitness was determined as 0.688.

Consider U2A C11A G38C C60A, for which the yeast fitness was 0.582.

On to U2A C30U G44C G51A C61U, for which the yeast fitness is at most 0.5.

As for U2A C11G C34U A42U G68A, the yeast fitness is at most 0.5.

For U2A C22U, the yeast fitness stood at 0.796.

Turning to U2A C22G, the yeast fitness is 0.888.

For the variant U2A G9A U19C, the yeast fitness was 1.03.

As to U2A G17C A57C G63C C66U, the yeast fitness is at most 0.5.

U2A C30G G58C C66G: the yeast fitness was at most 0.5.

Consider U2A G39U C49A G58C, for which the yeast fitness was found to be 0.939.

For the variant U2A G9A A45C, the yeast fitness stood at 0.682.

On to U2A A42G C61U G63A, for which the yeast fitness was at most 0.5.

As for U2A C4U U28A C30U C60G C66G, the yeast fitness was at most 0.5.

For U2A G6A U7C A15C C29G C33U, the yeast fitness was at most 0.5.

On to U2A G6C U16C C24U, for which the yeast fitness is 0.523.

In the case of U2A A20G C55G, the yeast fitness was 0.537.

As for U2A C29G U47G C49G U54G, the yeast fitness was at most 0.5.

On to U2A A42G A43G G50A, for which the yeast fitness was 0.541.

For the variant U2A C34G A40C C46G, the yeast fitness came out at 0.516.

For the variant U2A C46G, the yeast fitness stood at 0.829.

With U2A C33G G51C C66G G67A A69C, the yeast fitness was at most 0.5.

As for U2A C31U U35C A45U, the yeast fitness was at most 0.5.

On to U2A G6A C11G U28G C34G G44C C61G, for which the yeast fitness is at most 0.5.

Regarding U2A G38C C55U, the yeast fitness is at most 0.5.

Regarding U2A A21G C29U A40U C49G, the yeast fitness is at most 0.5.

As for U2A C4G C5G G25A C30G C34A C49G, the yeast fitness was at most 0.5.

With U2A C11U G58C, the yeast fitness came out at 0.678.

With U2A C29G C30G C49A G56C C61U, the yeast fitness stood at 0.749.

U2A G6A C33G C34G C61A: the yeast fitness is at most 0.5.

U2A G39A U47A C49U U54A: the yeast fitness was at most 0.5.

Consider U2A C22U U32A A65G, for which the yeast fitness is at most 0.5.

With U2A C24G A43U C46U A57G, the yeast fitness is at most 0.5.

As for U2A C11G A21G A37G, the yeast fitness was at most 0.5.

Take U2A G17C C46U G67C: the yeast fitness was at most 0.5.

U2A C5A C60A: the yeast fitness is at most 0.5.

As for U2A C5G U8A C61A, the yeast fitness was at most 0.5.

As to U2A C31G C49U G51A G63A, the yeast fitness was at most 0.5.

For U2A C5G C11G A20G, the yeast fitness was at most 0.5.

As for U2A C11U U19G, the yeast fitness was 0.647.

Consider U2A C4A G6A C29G A57G, for which the yeast fitness was at most 0.5.

As to U2A C30U, the yeast fitness turned out to be 0.812.

As to U2A C5G C11G A14U A15U U16C C29U, the yeast fitness was at most 0.5.

For the variant U2A C11G A40U, the yeast fitness came to 0.544.

Turning to U2A C5U C24U C34U A40C, the yeast fitness is at most 0.5.

U2A C31U A40C C55G G68A A69U: the yeast fitness was at most 0.5.

Regarding U2A G39A A69G, the yeast fitness was 0.599.

With U2A G9A A37G U47C A65C, the yeast fitness was at most 0.5.

For U2A G9A C34U C49G G52C C55U C62G, the yeast fitness was at most 0.5.

On to U2A C5U U64C, for which the yeast fitness was determined as 1.06.

Take U2A C5U C24U U54C G58A: the yeast fitness is 0.569.

For the variant U2A C4U G44C C61A, the yeast fitness is at most 0.5.

Turning to U2A C11U U19G C55U, the yeast fitness turned out to be 0.571.

For the variant U2A C5U G23A A37G A69G A70U, the yeast fitness came out at 0.845.

In the case of U2A A20U U53A C60A, the yeast fitness came to 0.558.

Take U2A A20G C31A A43U C61A: the yeast fitness was at most 0.5.

On to U2A C24A A36G A45G, for which the yeast fitness is at most 0.5.

U2A G18C G23A G25C A37G A43C C55G G68A: the yeast fitness was determined as 0.558.

Take U2A C31G A65U A69C: the yeast fitness is at most 0.5.

Regarding U2A C27A, the yeast fitness is 0.894.

On to U2A C27U, for which the yeast fitness was found to be 0.982.

For the variant U2A G6C C33U A40G, the yeast fitness was determined as 0.547.

For U2A C49G, the yeast fitness was found to be 0.812.

In the case of U2A C49A, the yeast fitness amounted to 0.637.

As for U2A C24A A42U, the yeast fitness is at most 0.5.

In the case of U2A A21C C30A C49A, the yeast fitness is at most 0.5.

Turning to U2A G18A C22A C24G A43G C49G, the yeast fitness is 0.634.

As for U2A C11U G48C, the yeast fitness was at most 0.5.

On to U2A C5A U53G, for which the yeast fitness was 0.514.

Regarding U2A A20U A21C C27U C33A A70C, the yeast fitness is 0.528.

As for U2A C33U A37C, the yeast fitness stood at 0.532.

U2A C11G: the yeast fitness was found to be 0.647.

Regarding U2A C11A, the yeast fitness turned out to be 0.614.

For the variant U2A G10C, the yeast fitness came out at 0.673.

For U2A A40U A65C, the yeast fitness is at most 0.5.

U2A A20U C30A A36U C60U A69C: the yeast fitness is at most 0.5.

Regarding U2A A45C A65C, the yeast fitness was found to be 0.764.

U2A A45C A65U: the yeast fitness came to 0.624.

With U2A A40G, the yeast fitness worked out at 0.932.

In the case of U2A C22G G63A, the yeast fitness came to 0.568.

With U2A G41C, the yeast fitness was 0.757.

U2A A21U U54A G56C: the yeast fitness is 0.646.

For U2A A43G, the yeast fitness was 0.988.

With U2A A43U, the yeast fitness was 0.956.

Regarding U2A C46G C49U, the yeast fitness came out at 0.686.

U2A C27U U47G C55G G58C: the yeast fitness is at most 0.5.

As for U2A C11G C49A A70G, the yeast fitness was at most 0.5.

Take U2A C5G C24U C30G: the yeast fitness was at most 0.5.

As for U2A C11G U47A G48A C66U A70U, the yeast fitness is at most 0.5.

On to U2A C4U G10C C29U U32A A43U, for which the yeast fitness was at most 0.5.

Regarding U2A C5U G23A A37G, the yeast fitness turned out to be 0.689.

On to U2A C11G A21G, for which the yeast fitness was 0.567.

For the variant U2A C60U A65U A70U, the yeast fitness is at most 0.5.

Turning to U2A C5U C29G A37U, the yeast fitness is 0.512.

In the case of U2A C24U C30U C34U G52A C66G, the yeast fitness is at most 0.5.

On to U2A C60A, for which the yeast fitness came out at 0.645.

Turning to U2A C11U G23C C27A A69U, the yeast fitness was at most 0.5.

With U2A C5G U53A C66U, the yeast fitness was at most 0.5.

Consider U2A G10C C27A A37U C49A G56A, for which the yeast fitness was at most 0.5.

Consider U2A C24A, for which the yeast fitness was 0.662.

For U2A G23A C29G C55U, the yeast fitness is at most 0.5.

For U2A A21C C31G A43C, the yeast fitness is at most 0.5.

Take U2A C27A C60U U64C A69G: the yeast fitness is at most 0.5.

Take U2A G6C G52A: the yeast fitness is at most 0.5.

For U2A C66U G67A, the yeast fitness was found to be 0.601.

Take U2A G25A C31G G39C C49U C60G: the yeast fitness is at most 0.5.

Consider U2A A21U, for which the yeast fitness amounted to 0.686.

As for U2A C29A A45U G67C, the yeast fitness is at most 0.5.

As for U2A A21C C29U G52C, the yeast fitness was at most 0.5.

For U2A G9A A37G A65C, the yeast fitness is at most 0.5.

As to U2A C33U, the yeast fitness is 0.636.

U2A C33A: the yeast fitness turned out to be 0.721.

U2A C24G G63A: the yeast fitness is 0.551.

In the case of U2A C11A A14G C29U A65C, the yeast fitness was found to be 0.568.

Consider U2A C24G G63C G67C A69U, for which the yeast fitness is at most 0.5.

On to U2A C30A C61U, for which the yeast fitness is at most 0.5.

Regarding U2A G6C U7C A43C C46U G63C C66U, the yeast fitness was at most 0.5.

For U2A C5G A37U C49U C61U, the yeast fitness is at most 0.5.

On to U2A G9C G17A C60G, for which the yeast fitness turned out to be 0.572.

For the variant U2A C5U G41A, the yeast fitness is at most 0.5.

Regarding U2A G9C U16G U32G G52A G63C C66U, the yeast fitness was at most 0.5.

With U2A C34G A37U A40U C66U, the yeast fitness was at most 0.5.

U2A G23A C29G A69U: the yeast fitness was 0.643.

For the variant U2A A36C A45C C55G C62A G68A, the yeast fitness is at most 0.5.

With U2A C27U C34A, the yeast fitness is at most 0.5.

Turning to U2A C4A U19G, the yeast fitness is at most 0.5.

Regarding U2A C5G A14G C30G C46U C66A A70U, the yeast fitness is at most 0.5.

On to U2A C11A C24G U47G, for which the yeast fitness is at most 0.5.

Regarding U2A G6A C11G C49U A65U, the yeast fitness is at most 0.5.

U2A G25A: the yeast fitness worked out at 0.828.

Consider U2A C11G U28A A65G, for which the yeast fitness is at most 0.5.

With U2A C22A C49G, the yeast fitness was at most 0.5.

With U2A G23C G58A, the yeast fitness was at most 0.5.

With U2A C11G G25A C49A, the yeast fitness was found to be 0.553.

With U2A C30U A57G, the yeast fitness is at most 0.5.

Consider U2A C33G C46A C66A, for which the yeast fitness was at most 0.5.

U2A C30U U32A C62G: the yeast fitness is at most 0.5.

As for U2A A20G C49U, the yeast fitness stood at 0.605.

For U2A G23A C29G G58C C60U C66G, the yeast fitness is at most 0.5.

As for U2A C60U A65U, the yeast fitness is at most 0.5.

In the case of U2A G9A U19C A69C, the yeast fitness is 0.685.

Consider U2A C5G U8A C24U C61G C66U A69U, for which the yeast fitness was at most 0.5.

Consider U2A C11U A70C, for which the yeast fitness is 0.587.

Take U2A C24U A42C C62G: the yeast fitness was at most 0.5.

As to U2A A21U G50A, the yeast fitness is at most 0.5.

With U2A C4A C34A A43C C46U, the yeast fitness is at most 0.5.

As for U2A G6A C27G A42U A43U, the yeast fitness was at most 0.5.

In the case of U2A C4A U13C A42G C61U, the yeast fitness is at most 0.5.

In the case of U2A A20G C34A C49U, the yeast fitness is at most 0.5.

As to U2A C11A C31U, the yeast fitness was at most 0.5.

Take U2A C5G C24U C30G A70C: the yeast fitness was found to be 0.54.

Turning to U2A C5A C30U A69U, the yeast fitness is at most 0.5.

U2A A57C: the yeast fitness was 0.607.

Take U2A G25A A40C A65C: the yeast fitness is at most 0.5.

On to U2A C11U C29G A37C A42U A57G G67A, for which the yeast fitness was at most 0.5.

In the case of U2A C4G A14U C60A, the yeast fitness is at most 0.5.

In the case of U2A G9A C31U C46G C49U C66G, the yeast fitness was at most 0.5.

Turning to U2A G12A A21C G48C, the yeast fitness was at most 0.5.

With U2A G9U A20G, the yeast fitness was at most 0.5.

For U2A G6A U7C G25A A36U C60A C62G, the yeast fitness was at most 0.5.

Consider U2A G18A C30G U35C, for which the yeast fitness was at most 0.5.

For the variant U2A C24U C30U C34U G52A, the yeast fitness was at most 0.5.

As to U2A C4G, the yeast fitness was 0.838.
